High-throughput results deposited in PubChem by several laboratories.
CCR6 antag: CCR6 (human) receptor antagonism. P51684. CHO-K1 CCR6 PathHunter beta-arrestin, luminescence, CCL20-stimulated. inhibition, % at 20 µM. 340,000 compounds, 0.49% hits. AID 493098;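 active = compounds whose inhibition of the agonist-driven luminescence signal at 20 µM reaches about 50%, limit read from the data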;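 also: cells stimulated with CCL20 at 14 nM final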
CXCR6 inh: CXCR6 (human) receptor inhibition. CHO-K1 PathHunter CXCR6 beta-arrestin, luminescence. inhibition, % at 20 µM. 360,000 compounds, 0.36% hits. AID 602244; in the data active = inhibition above about 34%, passing the limit was not always enough;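 also: antagonist mode with CXCL16 agonist at 10 nM final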
APJ agonist: APJ receptor agonism. 330,000 compounds, 0.11% hits. CHO-K1 APJ PathHunter beta-arrestin, luminescence; 0% DMSO wells, 100% apelin. activation, % at 20 µM. P35414;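 active = activation more than six SD over the plate average, tested at 20 µM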
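system = engineered CHO-K1 APJ arrestin reporter cells | input = 1000 cells per well | timing = overnight seeding, 90 min compound at 25 °C, 1 h detection | measured by = enzyme-fragment complementation luminescence | read-out = beta-arrestin recruitment to APJ as agonist activity, luminescent signal | control set = negative DMSO alone, positive Apelin-13 at 10 nM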
Beta2AR agonist: activates human beta-2 adrenergic receptor causing internalization; Am2.2-beta2AR cells, FAP receptor internalization, flow cytometry; response, % (test concentration not listed); 340,000 compounds, 0.43% hits; AID 504454;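 active = response above a set limit, near 3 SD of response in nonfluorescent compounds, cut at about 42% in these data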
Target sequence (P07550 whole entry, looked up): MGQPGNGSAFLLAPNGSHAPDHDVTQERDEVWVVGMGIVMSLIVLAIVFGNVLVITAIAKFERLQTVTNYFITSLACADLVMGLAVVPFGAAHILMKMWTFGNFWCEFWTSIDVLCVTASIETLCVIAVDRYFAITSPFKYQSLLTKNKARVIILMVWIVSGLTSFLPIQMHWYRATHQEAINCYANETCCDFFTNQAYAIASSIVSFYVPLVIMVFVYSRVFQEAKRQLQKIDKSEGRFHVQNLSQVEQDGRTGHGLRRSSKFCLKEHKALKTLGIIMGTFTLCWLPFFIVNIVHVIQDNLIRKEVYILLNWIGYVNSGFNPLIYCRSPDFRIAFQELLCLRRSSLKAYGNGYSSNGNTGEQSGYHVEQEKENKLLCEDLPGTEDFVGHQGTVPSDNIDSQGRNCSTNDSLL
EBI2 block: EBI2 (human) antagonism | P32249 | 360,000 compounds, 0.81% hits | inhibition, % at 5 µM | EBI2 beta-arrestin recruitment, luminescence, 7a,25-OHC stimulated; in the data active = inhibition above about 38%;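 also: enzyme fragment complementation signal reports receptor beta-arrestin coupling in cells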
APJ antagonist: antagonists of human APJ apelin receptor; P35414; CHO-K1 APJ beta-arrestin complementation, luminescence; inhibition, % at 20 µM; 330,000 compounds, 0.32% hits;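 active = inhibition above about 40% at 20 µM, limit read from the data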;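 also: cells challenged with 10 nM apelin-13 agonist together with compound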
Numbers stand for hits; n = inactive; x = no result shown. This is a sample that favours compounds with a hit; in the whole collection about 1.8% have one here.

SMILES	CCR6 antag	CXCR6 inh	APJ agonist	Beta2AR agonist	EBI2 block	APJ antagonist
O=[N+]([O-])c1ccc(NNC(=S)Nc2ccc(F)cc2)cc1	68	n	n	n	n	n
CSC1=NC(C)(C)C=C(/C=C/c2ccc(Cl)cc2)N1	n	n	n	84	n	n
CC1CCCCC1NC(=O)COC(=O)COc1ccccc1F (centres undefined)	n	n	n	n	n	n
Cc1csc(NC(=O)CSc2nc3[nH]c(=O)cc(O)c3s2)n1	n	n	x	93	n	x
CCC(=O)N1CCN(c2ccnc3cc(Cl)ccc23)CC1	n	n	n	n	n	n
CC(C)(C)C(=O)Nc1cccc(-c2ncon2)c1	n	n	n	n	n	n
O=C(/C=C/Nc1ccc(Nc2ccccc2)cc1)c1cccs1	n	n	x	50	n	x
O=C(N/N=C/c1ccc[nH]1)c1cc2ccccc2cc1O	n	n	n	46	n	n
O=[N+]([O-])c1ccc(/C=N/N=C/c2ccc([N+](=O)[O-])o2)o1	61	n	x	n	n	x
CS(=O)(=O)c1ccccc1-c1nnc(NC(=O)c2ccc3ncsc3c2)o1	n	n	n	n	n	n
CCOC(=O)/C=C(\C)Sc1cc(=O)oc2ccccc12	n	n	n	n	n	n
Cc1ccccc1OCc1nc2ccccc2c(=O)n1/N=C/c1c[nH]c2ccccc12	n	n	n	n	n	n
O=C(CN1CCN(c2ccc(O)cc2)CC1)Nc1ccc2c(c1)OCCCO2	n	n	n	n	n	n
COc1ccc(C(=O)C(c2ccccc2)N2CCOCC2)cc1 (centres undefined)	n	n	n	n	n	n
COC(=O)c1sc(N)c(C(=O)OC)c1CSc1nc2sc3c(c2c(=O)n1C)CCC3	n	52	n	n	n	n
Cc1ccc(SCc2nc3ccccc3n2CC(=O)Nc2ccc(Cl)cc2)cc1	n	n	n	n	n	n
S=C(NCCCN1CCOCC1)Nc1ccc(Cl)cc1	n	74	n	n	n	n
COc1ccc(NC(=O)c2nc(S(=O)(=O)Cc3cccc(C)c3)ncc2Cl)c(OC)c1	n	n	n	n	50	n
CC(=O)N1C(C)(C)CC(=NOS(=O)(=O)c2ccccc2)CC1(C)C	n	n	x	n	n	x
O=C(CCc1c[nH]c2ccccc12)NCC(=O)Nc1ccc(F)c(F)c1F	n	n	n	n	n	n
CN1CCCN(C(=O)CSc2ccccc2)CC1	n	n	n	n	n	n
C=C1C(=O)OC2CC1C(O)CC(C)=CCCC(C)=CC(O)CC2C (centres undefined)	n	n	x	n	n	x
CC(=O)Nc1nc(-c2ccc([N+](=O)[O-])cc2)cs1	n	n	n	n	n	n
CCn1c(O)c(N=NC(=S)NCC2CCCO2)c2ccccc21 (centres undefined)	66	47	n	n	n	n
O=C(CSc1nnc(SCc2ccccc2)s1)N/N=C/C=C\c1ccco1	n	n	n	n	n	n
SMILES	CCR6 antag	CXCR6 inh	APJ agonist	Beta2AR agonist	EBI2 block	APJ antagonist
Cc1cc(C)c(C)c(OC(=O)c2sc(Cl)nc2C)c1	n	n	n	92	n	n
CCOC(CN=c1nc(N(C)C)ss1)OCC	92	60	x	n	n	x
CC(C)(C)S(=O)(=O)N1Cc2cc(CO)cc(CCO)c2[C@@H]1CCO	n	n	x	n	n	x
O=C(N/N=C/c1ccccc1O)c1cccc(C(F)(F)F)c1	n	n	n	n	59	n
Cc1[nH]n(-c2ccccc2)c(=O)c1/C=N/N1C(=O)c2cccc3cccc(c23)C1=O	74	52	n	n	n	n
C/C(=N/Nc1cc(-c2ccccc2)nc(-c2ccccc2)n1)c1ccc(O)cc1	n	n	n	n	60	n
CCC(C)[C@H]1CNC(=S)N1CCc1cccc2ccccc12 (some centres undefined)	n	n	n	n	46	n
C=CCc1cccc(/C=N/NC(=O)C(C)Nc2cccc(C)c2)c1O (centres undefined)	n	n	n	n	40	n
Cc1cccc(N2CCN(C(=O)CN3C(=O)NC4(CCCCCC4)C3=O)CC2)c1C	n	n	n	n	n	n
